For series [1], the target named is Cytosol aminopeptidase (Homo sapiens, UniProt P28838). Kind of series: Inhibitory concentration against cytosolic leucine aminopeptidase.
Series [2] addresses T1, Leukotriene A-4 hydrolase (Homo sapiens) (UniProt P09960).
T1 sequence (whole entry): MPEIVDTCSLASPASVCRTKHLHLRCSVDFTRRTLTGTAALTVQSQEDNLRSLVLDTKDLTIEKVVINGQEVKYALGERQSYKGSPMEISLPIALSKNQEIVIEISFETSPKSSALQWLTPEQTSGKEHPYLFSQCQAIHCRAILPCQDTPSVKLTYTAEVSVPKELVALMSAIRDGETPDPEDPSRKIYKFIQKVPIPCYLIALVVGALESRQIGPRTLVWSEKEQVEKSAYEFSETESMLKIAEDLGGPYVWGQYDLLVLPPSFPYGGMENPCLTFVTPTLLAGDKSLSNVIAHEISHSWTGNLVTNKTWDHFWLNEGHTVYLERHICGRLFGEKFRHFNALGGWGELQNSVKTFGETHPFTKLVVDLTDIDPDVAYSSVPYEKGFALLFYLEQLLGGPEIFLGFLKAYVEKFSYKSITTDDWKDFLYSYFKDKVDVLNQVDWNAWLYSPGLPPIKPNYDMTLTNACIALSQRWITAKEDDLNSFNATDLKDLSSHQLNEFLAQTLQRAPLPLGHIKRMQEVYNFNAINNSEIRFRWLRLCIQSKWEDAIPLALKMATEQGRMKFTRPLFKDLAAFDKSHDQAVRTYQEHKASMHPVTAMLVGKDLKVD
Kind of series: Kinetic parameter kcat against LTA4 hydrolase purified from human leukocytes. In a few lines:
(§1)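 Amino acid amides tested as substrates in 50 mM Tris-Cl, pH 7.6, with 0.1 M NaCl. p-Nitroaniline release read at 410 nm using ε 8850 M⁻¹ cm⁻¹.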

Series [3] can be described thus: Ratio kcat /Km ([…]/M 1/s). Also noted: scale not given here.
The target of series [4] is T2, Leukotriene A-4 hydrolase (Homo sapiens, UniProt P09960).
T2 sequence (P09960 whole entry): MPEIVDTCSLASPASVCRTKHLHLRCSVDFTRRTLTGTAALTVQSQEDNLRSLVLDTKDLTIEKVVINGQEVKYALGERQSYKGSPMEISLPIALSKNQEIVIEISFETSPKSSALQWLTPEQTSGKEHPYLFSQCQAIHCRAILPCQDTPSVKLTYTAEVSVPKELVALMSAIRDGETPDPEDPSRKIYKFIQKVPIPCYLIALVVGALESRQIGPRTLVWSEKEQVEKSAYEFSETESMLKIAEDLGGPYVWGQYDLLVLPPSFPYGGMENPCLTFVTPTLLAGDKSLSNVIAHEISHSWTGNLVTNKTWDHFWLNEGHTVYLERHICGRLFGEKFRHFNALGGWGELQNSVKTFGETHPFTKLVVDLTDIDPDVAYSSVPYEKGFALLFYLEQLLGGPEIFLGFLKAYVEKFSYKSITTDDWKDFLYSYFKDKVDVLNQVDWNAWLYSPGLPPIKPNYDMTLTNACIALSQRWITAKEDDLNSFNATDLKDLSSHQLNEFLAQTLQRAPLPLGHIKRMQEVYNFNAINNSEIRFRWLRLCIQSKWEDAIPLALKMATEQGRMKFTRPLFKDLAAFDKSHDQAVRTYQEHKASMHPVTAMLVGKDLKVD
Put plainly: Inhibition of amidase activity of LTA4 hydrolase purified from human leukocytes.

Series [5] addresses T2, Leukotriene A-4 hydrolase. Put plainly: Ability at 1 mM to inhibit amidase activity of LTA4 hydrolase (1.4 ug) purified from human leukocytes; NI=No inhibition. In a few lines: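 Human leukocyte enzyme (1.4 μg) in 0.05 M Tris-HCl, pH 8.0, with 1.5 mM L-alanyl p-nitroanilide as substrate. Inhibitor tested at 1 mM; thiol compounds assayed with 5 mM DTT. p-Nitroaniline release followed spectrophotometrically at 405 nm.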

Substrate in series [6]: C[C@H](N)C(=O)Nc1ccc([N+](=O)[O-])cc1
Put plainly: (§2) Kinetic parameter (Km) for hydrolysis of LTA4 hydrolase purified from human leukocytes. In a few lines:
as §1

Substrate in series [7]: NC(N)=NCCC[C@H](N)C(=O)Nc1ccc([N+](=O)[O-])cc1
The description is as §2. In a few lines:
as §1

Substrate in series [8]: NCCCC[C@H](N)C(=O)Nc1ccc([N+](=O)[O-])cc1
The description is as §2. The method in brief:
as §1

Substrate in series [9]: C[C@@H](N)C(=O)Nc1ccc([N+](=O)[O-])cc1
Kind of series: (§3) Kinetic parameter Vmax against LTA4 hydrolase purified from human leukocytes was determined. In a few lines: as §1

Substrate in series [10]: C[C@H](N)C(=O)Nc1ccc([N+](=O)[O-])cc1
The description is as §3. In a few lines: as §1

Substrate in series [11]: NC(N)=NCCC[C@H](N)C(=O)Nc1ccc([N+](=O)[O-])cc1
Described as §3. The method in brief:
as §1

Substrate in series [12]: NCCCC[C@H](N)C(=O)Nc1ccc([N+](=O)[O-])cc1
The series is described as §3. In a few lines: as §1

A value given as a limit tells only on which side of the number the result lay.

For orientation: IC50 means the point on the concentration scale where inhibition reaches its midpoint. A word on the Km: it is the substrate concentration at which the rate is half of its maximum.

Sequence of Cytosol aminopeptidase (P28838 whole entry): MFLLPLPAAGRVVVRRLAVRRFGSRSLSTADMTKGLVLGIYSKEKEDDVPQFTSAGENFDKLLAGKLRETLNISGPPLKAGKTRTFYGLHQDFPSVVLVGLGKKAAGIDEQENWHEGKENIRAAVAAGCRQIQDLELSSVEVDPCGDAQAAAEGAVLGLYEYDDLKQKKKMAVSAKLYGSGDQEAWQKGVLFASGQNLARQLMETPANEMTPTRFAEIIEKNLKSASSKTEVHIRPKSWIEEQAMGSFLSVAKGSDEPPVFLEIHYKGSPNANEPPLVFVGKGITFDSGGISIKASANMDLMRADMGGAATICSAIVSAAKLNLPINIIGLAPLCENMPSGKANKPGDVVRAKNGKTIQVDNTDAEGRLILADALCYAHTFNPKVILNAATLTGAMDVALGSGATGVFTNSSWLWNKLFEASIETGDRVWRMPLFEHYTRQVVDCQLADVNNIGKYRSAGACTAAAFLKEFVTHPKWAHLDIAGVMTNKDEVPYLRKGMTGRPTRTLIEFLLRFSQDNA

As to `N[C@H](CS)Cc1ccc(OCc2ccccc2)cc1`, the half-maximal inhibitory concentration (IC50) in series [1] is more than 50 µM.
`C[C@H](N)C(=O)Nc1ccc([N+](=O)[O-])cc1`: the k cat in series [2] turned out to be 0.6 s⁻¹. The Ratio in series [3] was 0.0012.
As to `N[C@@H](Cc1ccc(OCc2ccccc2)cc1)C(=O)C(=O)OCc1ccccc1`, the IC50 in series [1] is more than 100 µM.
For the molecule `CC(C)C[C@H](/N=C(\S)[C@@H](O)[C@H](N)Cc1ccccc1)C(=O)O`, the IC50 in [4] was more than 100 µM.
The molecule `NCCCC[C@H](N)C(=O)Nc1ccc([N+](=O)[O-])cc1` registered a k cat in [2] of 0.035 s⁻¹. Besides, in series [3], the Ratio was 0.00035.
`COC(=O)C(S)C(N)Cc1ccccc1` (stereo not given): in series [4], half-maximal inhibition (IC50) was put at 250 µM.
In turn, `O=C(Nc1ccc([N+](=O)[O-])cc1)[C@@H]1CCCN1` had a k cat in series [2] of 0.15 s⁻¹. For the same molecule, the Ratio in series [3] is 0.0015.
Regarding `N[C@H](Cc1ccccc1)[C@H](O)C(=O)O`, the IC50 result in series [5] is given as “Not Active”.
In the case of `N[C@@H](Cc1ccccc1)[C@H](O)C(=O)OCc1ccccc1`, it took 20 µM to reach half-maximal inhibition in series [4] (IC50).
Still for that read-out and setting: in the case of `CCOC(=O)CC(F)(F)C(=O)c1[nH]cnc1C` it was more than 1000 µM.
With `COC(=O)[C@H](O)[C@H](N)Cc1ccccc1`, the IC50 entry in [5] is “Not Active”.
`CC(C)C[C@H](/N=C(\S)[C@H](O)[C@H](N)Cc1ccccc1)C(=O)O` gave a 50% inhibitory concentration (IC50) in series [4] of more than 100 µM.
As for `NC(N)=NCCC[C@H](N)C(=O)Nc1ccc([N+](=O)[O-])cc1`, the k cat in series [2] worked out at 0.15 s⁻¹. Also, the Ratio in [3] came to 0.00075.
As to `CC(C)C[C@H](/N=C(\S)[C@H](O)[C@@H](N)Cc1ccccc1)C(=O)O`, the IC50 in series [4] was more than 100 µM.
As to `N[C@@H](Cc1ccccc1)[C@H](O)C(=O)NCc1ccccc1`, in series [4], the IC50 was more than 100 µM.
In turn, `CC(C)C[C@H](NC(=O)C(S)C(N)Cc1ccccc1)C(=O)O` (stereo not given in full) gave a concentration for half-maximal inhibition (IC50) in [4] of more than 250 µM.
In [1], `N[C@@H](Cc1ccc(OCc2ccccc2)cc1)[C@H](O)C(=O)OCc1ccccc1` gave an IC50 of 80 µM.
`NC(Cc1ccccc1)P(=O)(O)NCC(=O)O` (stereo not given) gave an IC50 in series [4] of more than 100 µM.
`CC(C)C[C@H](N)C(=O)Nc1ccc([N+](=O)[O-])cc1` yielded a k cat in series [2] of 0.15 s⁻¹. Further, the Ratio in series [3] was 0.0005.
In the same order, the values of `CCCCC/C=C\C\C=C/C=C/C=C/[C@@H]1O[C@H]1CCCC(=O)O` are 0.68 s⁻¹ and 0.09.
With `COC(=O)[C@@H](O)[C@H](N)Cc1ccccc1`, in series [5], the IC50 entry was “Not Active”.
In series [1], `COC(=O)C(=O)[C@@H](N)Cc1ccc(OCc2ccccc2)cc1` displayed an IC50 of 50 µM.

B1: Leukotriene A-4 hydrolase (Homo sapiens), P09960 (protein)
chain: MPEIVDTCSLASPASVCRTKHLHLRCSVDFTRRTLTGTAALTVQSQEDNLRSLVLDTKDLTIEKVVINGQEVKYALGERQSYKGSPMEISLPIALSKNQEIVIEISFETSPKSSALQWLTPEQTSGKEHPYLFSQCQAIHCRAILPCQDTPSVKLTYTAEVSVPKELVALMSAIRDGETPDPEDPSRKIYKFIQKVPIPCYLIALVVGALESRQIGPRTLVWSEKEQVEKSAYEFSETESMLKIAEDLGGPYVWGQYDLLVLPPSFPYGGMENPCLTFVTPTLLAGDKSLSNVIAHEISHSWTGNLVTNKTWDHFWLNEGHTVYLERHICGRLFGEKFRHFNALGGWGELQNSVKTFGETHPFTKLVVDLTDIDPDVAYSSVPYEKGFALLFYLEQLLGGPEIFLGFLKAYVEKFSYKSITTDDWKDFLYSYFKDKVDVLNQVDWNAWLYSPGLPPIKPNYDMTLTNACIALSQRWITAKEDDLNSFNATDLKDLSSHQLNEFLAQTLQRAPLPLGHIKRMQEVYNFNAINNSEIRFRWLRLCIQSKWEDAIPLALKMATEQGRMKFTRPLFKDLAAFDKSHDQAVRTYQEHKASMHPVTAMLVGKDLKVD
Take B1: the Michaelis-Menten constant (Km) in [6] worked out at 500 µM; in series [7], 200 µM; in series [8], 100 µM. Moreover, the Vmax (nM min-1 mg-1) is 0 in series [9], 530 in [10], 135 in series [11] and 30 in series [12].

The record behind these values is ChEMBL document CHEMBL1126810, “Development of selective tight-binding inhibitors of leukotriene A4 hydrolase” (J Med Chem, 1993).
